In ChEMBL document CHEMBL1156197, “Design, synthesis and evaluation of novel 2-thiophen-5-yl-3H-quinazolin-4-one analogues as inhibitors of transcription factors NF-kappaB and AP-1 mediated transcriptional activation: Their possible utilization as anti-inflammatory and anti-cancer agents” (Bioorg Med Chem, 2010):

Legend:
[1] = test system: HEK293; experiment: Cytotoxicity against TNF-alpha-stimulated HEK293 cells at 10 uM treated 24 hrs before TNFalpha challenge measured after 20 to 24 hrs; assay type: cell-based; conditions: human, hek293, 10 µM
[2] = target: Transcription factor Jun (Homo sapiens) (UniProt P05412); experiment: Inhibition of AP-1 expressed in HEK293 cells assessed as PMA-stimulated transcriptional activation at 10 uM treated 24 hrs before PMA challenge measured after 20 to 24 hrs by luciferase reporter gene assay; assay type: cell-based
In short: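 HEK-293 cells stably carrying a minimal-promoter luciferase construct with tandem AP-1 elements (TGACTAA) were plated at 5 × 10⁴ cells/well and held 24 h at 37 °C in 5% CO₂. Compounds in 0.1% DMSO (10 µM–1 nM) were added to replicate wells for 24 h. Cells were then stimulated with PMA for 20–24 h and read with Bright-Glo luminescence. Mean RLU was normalized to the maximal control; IC50 came from a six-point dose response.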

[3] = test system: HEK293; experiment: Inhibition of NF-kappaB expressed in HEK293 cells assessed as inhibition of TNF-alpha-stimulated transcriptional activation at 10 uM treated 24 hrs before TNFalpha challenge measured after 20 to 24 hrs by luciferase reporter gene assay; assay type: cell-based
In short: (§1)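 Compounds in 0.1% DMSO (10 µM–1 nM) were added to replicate wells for 24 h. Cells were then stimulated with TNF-α for 20–24 h and read with Bright-Glo luciferase. Mean RLU was normalized to the maximal control; IC50 came from a six-point dose response.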

[4] = test system: Rattus norvegicus; experiment: Antiinflammatory activity against carrageenan-induced paw edema in Sprague-Dawley rat assessed as reduction in paw volume at 50 mg/kg, po dosed 1 hr before carrageenan challenge measured after 3 hrs by plethysmometry; assay type: functional; parameters: scale not given: the % may be the effect or the level left
[5] = Inhibition of NF-kappaB expressed in HEK293 cells assessed as inhibition of TNF-alpha-stimulated transcriptional activation treated 24 hrs before TNFalpha challenge measured after 20 to 24 hrs by luciferase reporter gene assay; assay type: cell-based; in short: as §1

Transcription factor Jun (Homo sapiens), sequence (P05412 whole entry): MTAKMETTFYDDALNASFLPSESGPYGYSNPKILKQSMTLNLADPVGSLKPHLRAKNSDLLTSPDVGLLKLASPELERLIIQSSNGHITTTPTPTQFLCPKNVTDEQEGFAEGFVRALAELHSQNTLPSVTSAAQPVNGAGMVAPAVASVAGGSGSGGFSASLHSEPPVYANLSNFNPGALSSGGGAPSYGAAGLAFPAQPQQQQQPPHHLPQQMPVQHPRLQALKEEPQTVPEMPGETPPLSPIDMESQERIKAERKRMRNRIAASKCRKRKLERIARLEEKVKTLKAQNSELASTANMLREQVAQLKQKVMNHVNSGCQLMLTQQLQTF

SMILES | inhibition [2] [%] | IC50 [5] [µM] | Activity [1] | inhibition [3] [%] | Activity [4] [%]
COc1cccc(-n2c(-c3cc(-c4ccc(S(C)(=O)=O)cc4)c(N4CCOCC4)s3)nc3ccccc3c2=O)c1 | 0 |  | Non-toxic | 20 | 
COc1ccc(-n2c(-c3cc(-c4ccc(S(C)(=O)=O)cc4)c(N4CCOCC4)s3)nc3ccccc3c2=O)cc1 | 10 | 26 | Non-toxic | 60 | 53
O=c1c2ccccc2nc(-c2cc(-c3ccncc3)c(N3CCOCC3)s2)n1-c1ccccc1Cl | 35 | 10.3 | Non-toxic | 80 | 43
CSc1ccc(-c2cc(-c3nc4ccccc4c(=O)n3-c3ccccc3C)sc2N2CCOCC2)cc1 | 13 |  | Non-toxic | 15 | 
CS(=O)(=O)c1ccc(-c2cc(-c3nc4ccccc4c(=O)n3-c3ccc(Cl)cc3)sc2N2CCOCC2)cc1 | 7 |  | Non-toxic | 0 | 
COc1ccccc1-n1c(-c2cc(-c3ccc(S(C)(=O)=O)cc3)c(N3CCOCC3)s2)nc2ccccc2c1=O | 33 | 9.2 | Non-toxic | 55 | 63
COc1ccccc1-n1c(-c2cc(-c3ccncc3)c(N3CCOCC3)s2)nc2ccccc2c1=O | 33 | 12.2 | Non-toxic | 55 | 42
CSc1ccc(-c2cc(-c3nc4ccccc4c(=O)n3-c3cccc(C)c3)sc2N2CCOCC2)cc1 | 14 |  | Non-toxic | 11 | 
Cc1cccc(-n2c(-c3cc(-c4ccc(S(C)(=O)=O)cc4)c(N4CCOCC4)s3)nc3ccccc3c2=O)c1 | 48 |  | Non-toxic | 20 | 

Further lines, with some results ahead:

inhibition [2] [%] | IC50 [5] [µM] | SMILES | Activity [1] | inhibition [3] [%] | Activity [4] [%]
29 |  | Cc1ccc(-n2c(-c3cc(-c4ccncc4)c(N4CCOCC4)s3)nc3ccccc3c2=O)cc1 | Non-toxic | 26 | 
25 |  | CC(=O)c1ccc(-n2c(-c3cc(-c4ccccc4)c(N4CCOCC4)s3)nc3ccccc3c2=O)cc1 | Non-toxic | 0 | 
0 | 7.1 | Cc1ccccc1-n1c(-c2cc(-c3ccncc3)c(N3CCOCC3)s2)nc2ccccc2c1=O | Non-toxic | 53 | 51
32 |  | Cc1ccccc1-n1c(-c2cc(-c3ccc(Cl)cc3)c(N3CCOCC3)s2)nc2ccccc2c1=O | Non-toxic | 1 | 
23 |  | O=c1c2ccccc2nc(-c2cc(-c3ccccc3)c(N3CCOCC3)s2)n1-c1ccc(Cl)cc1 | Non-toxic | 0 | 
11 |  | O=c1c2ccccc2nc(-c2cc(-c3ccccc3)c(N3CCOCC3)s2)n1-c1ccccc1 | Non-toxic | 0 | 
0 |  | COc1ccccc1-n1c(-c2cc(-c3ccccc3)c(N3CCOCC3)s2)nc2ccccc2c1=O | Non-toxic | 0 | 
17 |  | CC(=O)Nc1ccc(-c2cc(-c3nc4ccccc4c(=O)n3-c3ccc(Cl)cc3)sc2N2CCOCC2)cc1 | Non-toxic | 0 | 
16 |  | CSc1ccc(-c2cc(-c3nc4ccccc4c(=O)n3-c3ccc(C)cc3)sc2N2CCOCC2)cc1 | Non-toxic | 22 | 
51 |  | Cc1ccc(-n2c(-c3cc(-c4ccc(S(C)(=O)=O)cc4)c(N4CCOCC4)s3)nc3ccccc3c2=O)cc1 | Non-toxic | 55 | 
